According to ChEMBL document CHEMBL3259644, “Dibenzo[1,4,5]thiadiazepine: a hardly-known heterocyclic system with neuroprotective properties of potential usefulness in the treatment of neurodegenerative diseases” (Eur J Med Chem, 2014):

What was measured:
SH-SY5Y [1] = assay: Neuroprotective activity in human SH-SY5Y cells assessed as protection against rotenone-oligomycin-induced toxicity at 1 uM co-incubated with rotenone-oligomycin measured after 24 hrs by lactate dehydrogenase release assay; assay type: functional
In short: (§1)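 Co-incubation: cells (10^5/well, serum-free DMEM) given compound together with rotenone 30 µM plus oligomycin A 10 µM for 24 h. Cell death by LDH release. Protection: basal LDH subtracted from toxin-induced release, normalized to 100%, then subtracted from 100. Mean of 4 independent experiments in triplicate.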

Cholinesterase = Cholinesterase (Equus caballus, UniProt P81908); assay: Inhibition of horse serum BuChE using butyrylthiocholine as substrate by UV spectroscopic analysis
Chain of Cholinesterase (P81908 whole entry): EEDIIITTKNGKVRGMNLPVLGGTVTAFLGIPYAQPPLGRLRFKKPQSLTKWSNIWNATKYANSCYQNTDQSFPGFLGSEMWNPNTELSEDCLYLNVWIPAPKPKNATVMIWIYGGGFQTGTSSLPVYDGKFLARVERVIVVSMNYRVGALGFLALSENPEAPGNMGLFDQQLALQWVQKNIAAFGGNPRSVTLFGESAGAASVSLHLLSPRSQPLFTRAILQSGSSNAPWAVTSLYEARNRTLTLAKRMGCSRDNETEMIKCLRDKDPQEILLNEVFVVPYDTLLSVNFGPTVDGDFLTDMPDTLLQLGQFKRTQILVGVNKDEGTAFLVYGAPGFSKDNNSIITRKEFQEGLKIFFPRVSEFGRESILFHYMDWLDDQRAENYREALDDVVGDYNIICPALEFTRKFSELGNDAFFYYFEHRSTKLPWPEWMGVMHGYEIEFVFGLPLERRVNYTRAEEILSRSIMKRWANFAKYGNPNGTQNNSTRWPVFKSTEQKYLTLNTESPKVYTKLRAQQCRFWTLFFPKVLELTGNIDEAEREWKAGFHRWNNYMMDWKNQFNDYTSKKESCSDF

SH-SY5Y [2] = assay: Neuroprotective activity in human SH-SY5Y cells assessed as protection against rotenone-oligomycin-induced toxicity at 1 uM preincubated for 24 hrs before rotenone-oligomycin addition measured after 24 hrs by lactate dehydrogenase release assay; assay type: functional
In short: (§2)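 Pre-incubation: compound given to cells (10^5/well, serum-free DMEM) for 24 h. Medium then replaced with fresh medium holding compound plus rotenone 30 µM and oligomycin A 10 µM for another 24 h. LDH release read. Protection = 100 minus normalized toxin-induced LDH release above basal. Mean of 4 independent experiments in triplicate.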

[3] = Permeability of the compound by PAMPA; assay type: physicochemical; details: read-out: permeability
In short: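 PAMPA-BBB: filter impregnated with porcine brain lipid in dodecane (20 mg/mL). Compound at 100 µg/mL in PBS pH 7.4:ethanol 70:30 in donor. Acceptor held PBS:ethanol 70:30. Incubated 240 min at 25 °C. Acceptor concentration read by UV-Vis at five wavelengths, in four wells, at least three runs. Mean ± SD. 10 reference drugs validated each run.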

SH-SY5Y [4] = assay: Neuroprotective activity in human SH-SY5Y cells assessed as protection against rotenone-oligomycin-induced toxicity at 0.3 uM co-incubated with rotenone-oligomycin measured after 24 hrs by lactate dehydrogenase release assay; assay type: functional; in short: as §1
[5] = Cytotoxicity against human SH-SY5Y cells assessed as cell viability at 3 uM after 24 hrs by lactate dehydrogenase release assay; assay type: cell-based; details: read-out: Activity
In short: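 Cells plated at 10^5 per well at least 48 h beforehand, in serum-free DMEM, before confluence. Exposed to compound at 3 µM for 24 h. LDH released to medium measured by colorimetric kit (492/620 nm), expressed as extracellular versus total LDH.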

SH-SY5Y [6] = assay: Neuroprotective activity in human SH-SY5Y cells assessed as protection against rotenone-oligomycin-induced toxicity at 0.3 uM preincubated for 24 hrs before rotenone-oligomycin addition measured after 24 hrs by lactate dehydrogenase release assay; assay type: functional; in short: as §2
SH-SY5Y [7] = assay: Neuroprotective activity in human SH-SY5Y cells assessed as protection against rotenone-oligomycin-induced toxicity at 3 uM co-incubated with rotenone-oligomycin measured after 24 hrs by lactate dehydrogenase release assay; assay type: functional; in short: as §1
SH-SY5Y [8] = assay: Neuroprotective activity in human SH-SY5Y cells assessed as protection against rotenone-oligomycin-induced toxicity at 3 uM preincubated for 24 hrs before rotenone-oligomycin addition measured after 24 hrs by lactate dehydrogenase release assay; assay type: functional; in short: as §2
SH-SY5Y [9] = assay: Inhibition of calcium channel in human SH-SY5Y cells assessed as blockade of K+-evoked cytosolic calcium increase at 3 uM after 15 mins using Fluo-4/AM by fluorescence microplate reader analysis; assay type: cell-based
In short: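 Confluent cells loaded with Fluo-4/AM 4 µM for 1 h at 37 °C, washed twice in Krebs-Hepes, then 15 min at room temperature. Compound (3 µM) applied 10 min before K+ raised to 70 mM final. Triton X-100 (5%) and MnCl2 (1 mM) gave maximal and basal fluorescence. Nifedipine 3 µM as positive control. Mean of 3 experiments.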

SH-SY5Y [10] = assay: Antioxidant activity in human SH-SY5Y cells assessed as rotenone-oligomycin-induced sequestering of mitochondrial free radicals at 0.3 uM after 120 mins using DCFH-DA by fluorescence microplate reader analysis; assay type: functional
In short: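 Intracellular ROS probe: cells grown to confluence, loaded with 10 µM DCFH-DA for 45 min, basal fluorescence read. Rotenone 30 µM, oligomycin A 10 µM and compound 0.3 µM then added together at t = 0. Fluorescence change read after 120 min (ex 485/em 520 nm). Trolox 0.3 µM served as positive control. Mean of 3 independent experiments.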

SMILES | Activity (SH-SY5Y [1]) [%] | IC50 (Cholinesterase) [µM] | Activity (SH-SY5Y [2]) [%] | Papp [3] [×10⁻⁶ cm/s] | Activity (SH-SY5Y [4]) [%] | viability at 24 h, 3 µM [5] [%] | Activity (SH-SY5Y [6]) [%] | Activity (SH-SY5Y [7]) [%] | Activity (SH-SY5Y [8]) [%] | inhibition (SH-SY5Y [9]) [%] | Activity (SH-SY5Y [10]) [%]
CC(=O)n1c2ccccc2sc2ccc(Cl)cc2n1C(C)=O | 38.3 | > 100 | 88.9 | 12.3 | 9.3 | 100 | 79.8 | 38.3 | 91.1 | – | –
O=C(CN1CCCCC1)n1c2ccccc2sc2cccc(Cl)c2n1C(=O)CN1CCCCC1 | 38.2 | 0.9 | 83.9 | 7.3 | 43.3 | 100 | 90.5 | 35.6 | 83.4 | – | –
CN1CCN(CC(=O)n2c3ccccc3sc3ccc(Cl)cc3n2C(=O)CN2CCN(C)CC2)CC1 | 42.6 | > 100 | 96.4 | 5.9 | 50.6 | 100 | 86 | 35.7 | 97.5 | 9.3 | 24.3
Clc1ccc2c(c1)Sc1ccccc1N=N2 | 31.4 | > 100 | 90.2 | 12.3 | 40.5 | 100 | 90.3 | 38.8 | 84.4 | – | –
O=C(CCN1CCCCC1)n1c2ccccc2sc2ccc(Cl)cc2n1C(=O)CCN1CCCCC1 | 55.4 | > 100 | 90.4 | 5.3 | 53 | 100 | 84.6 | 63 | 96.4 | 16.2 | 18.8
O=C(CCN1CCCC1)n1c2ccccc2sc2ccc(Cl)cc2n1C(=O)CCN1CCCC1 | 45.9 | > 100 | 94.6 | 3.7 | 40.7 | 100 | 99.3 | 32.7 | 92.4 | – | –
CC(=O)n1c2ccccc2sc2cc(C(F)(F)F)ccc2n1C(C)=O | 35 | > 100 | 91.1 | 4 | 20.7 | 100 | 76.4 | 35.8 | 92.2 | – | –
CC(=O)n1c2ccccc2sc2cc(Cl)ccc2n1C(C)=O | 59.2 | > 100 | 76.6 | 10.1 | 49 | 100 | 64.8 | 63.2 | 81.5 | 21.5 | 24.3
CN(C)CCC(=O)n1c2ccccc2sc2ccc(Cl)cc2n1C(=O)CCN(C)C | 20.4 | 0.7 | 92.1 | 14.2 | 8.1 | 100 | 75.9 | 15.9 | 96.1 | – | –
CC(=O)n1[nH]c2ccc([N+](=O)[O-])cc2sc2ccccc21 | 27.8 | > 100 | 75.8 | 3.9 | 26.2 | 100 | 83.8 | 21.9 | 72.7 | – | –
COc1ccc2c(c1)sc1ccccc1n(C(C)=O)n2C(C)=O | 50.1 | > 100 | 97 | 12.6 | 49.9 | 100 | 89.7 | 53.8 | 95.7 | 13.1 | 21.6
Cc1c(C)c2c(c(C)c1O)CCC(C)(C(=O)O)O2 (stereo unspecified) [TROLOX] | – | – | – | – | – | – | – | 55.7 | 56.1 | – | 22.3
COC(=O)C1=C(C)NC(C)=C(C(=O)OC)C1c1ccccc1[N+](=O)[O-] | – | – | – | – | – | – | – | – | – | 47.9 | –
